# Reference: ChEMBL document CHEMBL3414559, “Novel C-4 heteroaryl 13-cis-retinamide Mnk/AR degrading agents inhibit cell proliferation and migration and induce apoptosis in human breast and prostate cancer cells and suppress growth of MDA-MB-231 human breast and CWR22Rv1 human prostate tumor xenografts in mice” (J Med Chem, 2015)
# Activity calls are given as the source filed them. No cut-off for these calls is given here.
# Key:
# [1] = Growth inhibition of human SKBR3 cells by MTT assay; type: functional; conditions: SK-BR-3
# Summary of the method: (§1)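 Cells grown in RPMI 1640 with 10% FBS, plated at 2500 cells/well, treated across a dose range; growth read by MTT. GI50 taken from dose–response curves by nonlinear regression, at least three independent experiments.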
# MDA-MB-231 [2] = assay: Reduction in Mnk2 protein expression in human MDA-MB-231 cells at 0.63 uM to 20 uM after 24 hrs by SDS-PAGE and Western blotting method; type: functional, cell-based
# Summary of the method: (§2)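 Breast cancer cells in RPMI 1640 with 10% FBS treated 24 h at indicated concentrations, DMSO vehicle control; equal protein loaded on SDS–PAGE and immunoblotted for Mnk1, Mnk2, peIF4E, eIF4E and cleaved PARP; blots reprobed for GAPDH as loading control.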
# Mus musculus [3] = assay: Toxicity in human MDA-MB-231 cells xenografted athymic nude mouse assessed as induction of toxic signs at 20 mg/kg, ip dosed once daily for 5 days per week for 28 days; conditions: in vivo
# [4] = Growth inhibition of human CWR22Rv1 cells by MTT assay; type: functional, CWR22R; conditions: 22Rv1; summary of the method: as §1
# MCF7 [5] = assay: Reduction in peIF4E protein expression in human MCF7 cells at 0.63 uM to 20 uM after 24 hrs by SDS-PAGE and Western blotting method; type: functional, cell-based
# Summary of the method: (§3)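 MCF-7, MDA-MB-231 and MDA-MB-468 cells, kept in RPMI 1640 with 10% FBS, were exposed for 24 h to a range of concentrations, with DMSO vehicle controls. Equal protein from lysates was separated by SDS–PAGE and probed for Mnk1, Mnk2, peIF4E, eIF4E and cPARP. GAPDH reprobing served as loading control.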
# MDA-MB-231 [6] = assay: Antitumor activity against human MDA-MB-231 cells xenografted in nude mouse assessed as increase in Bad protein expression at 20 mg/kg, ip dosed once daily for 5 days per week for 28 days by SDS-PAGE and Western blotting method
# MCF7 [7] = assay: Growth inhibition of human MCF7 cells by MTT assay; type: functional; summary of the method: as §1
# MDA-MB-231 [8] = assay: Antitumor activity against human MDA-MB-231 cells xenografted in nude mouse assessed as reduction in Mnk1/2 protein expression at 20 mg/kg, ip dosed once daily for 5 days per week for 28 days by SDS-PAGE and Western blotting method
# MCF7 [9] = assay: Reduction in Mnk1 protein expression in human MCF7 cells at 0.63 uM to 20 uM after 24 hrs by SDS-PAGE and Western blotting method; type: functional, cell-based; summary of the method: as §2
# Mus musculus [10] = assay: Toxicity in human MDA-MB-231 cells xenografted athymic nude mouse assessed as effect on body weight at 20 mg/kg, ip dosed once daily for 5 days per week for 28 days; conditions: in vivo
# MDA-MB-468 [11] = assay: Reduction in Mnk2 protein expression in human MDA-MB-468 cells at 0.63 uM to 20 uM after 24 hrs by SDS-PAGE and Western blotting method; type: functional, cell-based; summary of the method: as §2
# MDA-MB-468 [12] = assay: Induction of apoptosis in human MDA-MB-468 cells assessed as increase in c-PARP formation at 0.63 uM to 20 uM after 24 hrs by SDS-PAGE and Western blotting method; type: functional, cell-based; summary of the method: as §2
# MDA-MB-231 [13] = assay: Antitumor activity against human MDA-MB-231 cells xenografted in nude mouse assessed as reduction in cyclin D1 protein expression at 20 mg/kg, ip dosed once daily for 5 days per week for 28 days by SDS-PAGE and Western blotting method
# MCF7 [14] = assay: Induction of apoptosis in human MCF7 cells assessed as increase in c-PARP formation at 0.63 uM to 20 uM after 24 hrs by SDS-PAGE and Western blotting method; type: functional, cell-based; summary of the method: as §2
# MDA-MB-231 [15] = assay: Effect on total eIF4E protein expression in human MDA-MB-231 cells at 0.63 uM to 20 uM after 24 hrs by SDS-PAGE and Western blotting method; type: functional, cell-based; summary of the method: as §2
# LNCaP [16] = assay: Growth inhibition of human LNCAP cells by MTT assay; type: functional; summary of the method: as §1
# LNCaP [17] = assay: Induction of apoptosis in human LNCAP cells assessed as increase in c-PARP formation at 0.6 uM to 20 uM after 24 hrs by SDS-PAGE and Western blotting method; type: functional, cell-based
# Summary of the method: (§4)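 LNCaP cells (RPMI 1640, 10% FBS) exposed 24 h to 0.6–20 μM, DMSO vehicle control; equal protein on SDS–PAGE, immunoblotted for fAR, Mnk1/2, peIF4E, cyclin D1 and cleaved PARP; β-actin reprobe for loading.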
# MDA-MB-231 [18] = assay: Reduction in Mnk1 protein expression in human MDA-MB-231 cells at 0.63 uM to 20 uM after 24 hrs by SDS-PAGE and Western blotting method; type: functional, cell-based; summary of the method: as §2
# MDA-MB-468 [19] = assay: Effect on total eIF4E protein expression in human MDA-MB-468 cells at 0.63 uM to 20 uM after 24 hrs by SDS-PAGE and Western blotting method; type: functional, cell-based; summary of the method: as §2
# MDA-MB-468 [20] = assay: Growth inhibition of human MDA-MB-468 cells by MTT assay; type: functional; summary of the method: as §1
# MDA-MB-231 [21] = assay: Antitumor activity against human MDA-MB-231 cells xenografted in nude mouse assessed as reduction in Bcl2 protein expression at 20 mg/kg, ip dosed once daily for 5 days per week for 28 days by SDS-PAGE and Western blotting method
# MDA-MB-231 [22] = assay: Antitumor activity against human MDA-MB-231 cells xenografted in nude mouse assessed as reduction in peIF4E protein expression at 20 mg/kg, ip dosed once daily for 5 days per week for 28 days by SDS-PAGE and Western blotting method
# MDA-MB-468 [23] = assay: Reduction in Mnk1 protein expression in human MDA-MB-468 cells at 0.63 uM to 20 uM after 24 hrs by SDS-PAGE and Western blotting method; type: functional, cell-based; summary of the method: as §2
# MDA-MB-231 [24] = assay: Antitumor activity against human MDA-MB-231 cells xenografted in nude mouse assessed as increase in Bax protein expression at 20 mg/kg, ip dosed once daily for 5 days per week for 28 days by SDS-PAGE and Western blotting method
# LNCaP [25] = assay: Induction of apoptosis in human LNCAP cells assessed as reduction in cyclin D1 levels at 0.6 uM to 20 uM after 24 hrs by SDS-PAGE and Western blotting method; type: functional, cell-based; summary of the method: as §4
# LNCaP [26] = assay: Effect on total eIF4E protein expression in human LNCAP cells at 0.6 uM to 20 uM after 24 hrs by SDS-PAGE and Western blotting method; type: functional, cell-based
# MDA-MB-468 [27] = assay: Reduction in peIF4E protein expression in human MDA-MB-468 cells at 0.63 uM to 20 uM after 24 hrs by SDS-PAGE and Western blotting method; type: functional, cell-based; summary of the method: as §3
# MCF7 [28] = assay: Effect on total eIF4E protein expression in human MCF7 cells at 0.63 uM to 20 uM after 24 hrs by SDS-PAGE and Western blotting method; type: functional, cell-based; summary of the method: as §2
GI50 (MCF7 [7]) [nM],GI50 (LNCaP [16]) [nM],GI50 (MDA-MB-468 [20]) [nM],Structure (SMILES),GI50 [1] [nM],inhibition (MDA-MB-231 [2]),Activity (Mus musculus [3]),GI50 [4] [nM],inhibition (MCF7 [5]),Activity (MDA-MB-231 [6]),Activity (MDA-MB-231 [8]),inhibition (MCF7 [9]),Activity (Mus musculus [10]),inhibition (MDA-MB-468 [11]),Activity (MDA-MB-468 [12]),Activity (MDA-MB-231 [13]),Activity (MCF7 [14]),Activity (MDA-MB-231 [15]),Activity (LNCaP [17]),inhibition (MDA-MB-231 [18]),Activity (MDA-MB-468 [19]),further results
160,1690,2700,CC1=C(/C=C/C(C)=C/C=C/C(C)=C\C(=O)NCc2ccc(O)cc2)C(C)(C)CCC1n1ccnc1 (stereo unspecified),2450,Dose-dependent effect,Non-toxic,1860,Dose-dependent effect,Active,Active,Dose-dependent effect,Non-toxic,Dose-dependent effect,Dose-dependent effect,Active,Dose-dependent effect,inactive,Active,Dose-dependent effect,inactive,Activity (MDA-MB-231 [21]): Active; Activity (MDA-MB-231 [22]): Active; inhibition (MDA-MB-468 [23]): Dose-dependent effect; Activity (MDA-MB-231 [24]): Active; Activity (LNCaP [25]): Active; Activity (LNCaP [26]): inactive; inhibition (MDA-MB-468 [27]): Dose-dependent effect; Activity (MCF7 [28]): inactive
5490,2690,6760,CC1=C(/C=C/C(C)=C/C=C/C(C)=C\C(=O)Nc2cccc(F)c2)C(C)(C)CCC1n1ccnc1 (stereo unspecified),17000,Dose-dependent effect,Non-toxic,2040,Dose-dependent effect,Active,Active,Dose-dependent effect,Non-toxic,Dose-dependent effect,Dose-dependent effect,Active,Dose-dependent effect,inactive,Active,Dose-dependent effect,inactive,Activity (MDA-MB-231 [21]): Active; Activity (MDA-MB-231 [22]): Active; inhibition (MDA-MB-468 [23]): Dose-dependent effect; Activity (MDA-MB-231 [24]): Active; Activity (LNCaP [25]): Active; Activity (LNCaP [26]): inactive; inhibition (MDA-MB-468 [27]): Dose-dependent effect; Activity (MCF7 [28]): inactive
